KCNQ1 inh – inhibitors of human KCNQ1 potassium channel | AID 2642 | 310,000 tested, 1.3% active | B-score at 10 µM | P51787 | CHO-K1 KCNQ1, FluxOR thallium flux fluorescence; active compounds read high;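 active = compounds whose thallium flux B-score, printed positive for inhibition, exceeds three library SD while starting fluorescence stays within three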;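 also: channel opened by potassium depolarization with thallium stimulus after 20 min compound exposure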
Target sequence (P51787 whole entry, looked up): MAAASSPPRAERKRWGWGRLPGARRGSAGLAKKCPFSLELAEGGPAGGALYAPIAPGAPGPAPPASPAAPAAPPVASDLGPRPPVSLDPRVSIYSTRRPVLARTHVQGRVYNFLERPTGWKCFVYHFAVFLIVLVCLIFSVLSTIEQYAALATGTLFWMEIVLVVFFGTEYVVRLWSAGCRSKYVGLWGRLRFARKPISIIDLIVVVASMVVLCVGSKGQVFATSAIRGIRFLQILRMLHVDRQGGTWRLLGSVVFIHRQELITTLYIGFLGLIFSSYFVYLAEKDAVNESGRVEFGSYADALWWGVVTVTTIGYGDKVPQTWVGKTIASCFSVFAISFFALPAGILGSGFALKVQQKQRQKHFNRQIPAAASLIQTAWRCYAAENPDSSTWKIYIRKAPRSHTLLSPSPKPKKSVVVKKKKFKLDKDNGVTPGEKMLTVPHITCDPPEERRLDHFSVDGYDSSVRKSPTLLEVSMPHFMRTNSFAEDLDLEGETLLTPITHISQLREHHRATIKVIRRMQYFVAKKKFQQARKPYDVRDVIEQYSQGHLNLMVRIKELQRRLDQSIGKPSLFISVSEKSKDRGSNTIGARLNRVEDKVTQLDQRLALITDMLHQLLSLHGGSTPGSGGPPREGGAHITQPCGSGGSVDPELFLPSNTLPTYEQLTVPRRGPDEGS
KCNQ1 pot – potentiators or activators of human KCNQ1 potassium channel | P51787 | CHO-K1 KCNQ1, thallium flux FluxOR fluorescence; active compounds read high | B-score at 10 µM | 310,000 tested, 0.35% active | AID 2648;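 active = fluorescence ratio B-score, a plate-corrected score, at least three library SD, with initial intensity B-score within 5 SD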
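Medium – assay buffer, equal DMSO in all wells · Material – CHO-K1 cell line with stable KCNQ1 potassium channel expression · Signal – kinetic FluxOR thallium fluorescence, 10-s 1-Hz baseline, 110-s post-stimulus read · Compound – single concentration per compound, DMSO matched to controls · Schedule – 37 °C overnight plating, 90-min dark dye load, 20-min compound pretreatment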
Kir21 block – blocks the mouse Kir2.1 inward-rectifier potassium channel. P35561. HEK293-Kir2.1, FluxOR thallium flux fluorescence; active compounds read low. B-score at 10 µM. 310,000 tested, 0.85% active. AID 1672;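 active = fluorescence ratio B-score at or below minus 3 SD of library scores, with starting-brightness B-score within 2 SD, cut at about -4.2 in these data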;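 also: channel flux triggered by added potassium and thallium sulfate stimulus; B-score of peak minus minimum fluorescence over baseline after thallium stimulus; more negative B-score means stronger Kir2.1 block with less thallium influx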
KCNK3 inh – human KCNK3 channel inhibition, primary screen; O14649; B-score at 10 µM; 340,000 tested, 0.84% active; CHO-KCNK3 thallium flux, FluxOR fluorescence; active compounds read low;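 active = B-score under library mean minus 4 SD, starting fluorescence ratio at most library mean plus 5 SD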;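 also: more negative B-score means stronger inhibition of thallium flux through KCNK3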
KCNK9 block – human KCNK9 channel inhibition; 310,000 tested, 1.2% active; HEK293 KCNK9, FluxOR thallium flux fluorescence; active compounds read low; Q9NPC2; B-score at 10 µM;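 active = ratio B-score over 3 SD below the library mean, with starting fluorescence within 5 SD of its mean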;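 also: negative B-score means less thallium flux so channel inhibition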
hERG protect – compounds protecting human hERG from proarrhythmic drug block; CHO-hERG, FluxOR thallium flux, dofetilide IC70 present; activation (rescue from dofetilide block), less the hit threshold, % at 10 µM; 310,000 tested, 0.51% active;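 active = activation above the mean of controls blocked by dofetilide plus 5 SD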;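 also: thallium influx through hERG after potassium depolarization seen as dye fluorescence rise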
Each line names hits and unclear results; the compound was inactive in the other large screens. An excerpt weighted towards active compounds, which were near 3.7% of everything screened.

Cc1ccc(N2C(=O)CC(Sc3nc4ccccc4o3)C2=O)cc1Cl (stereo not drawn)	none
Cc1cc(C)c2c(=O)n(CC(=O)NCCCN3CCN(c4ccccc4F)CC3)sc2n1	Kir21 block -5.5 (no result: KCNK3 inh)
Cc1cc(C)n2nc(C(=O)OCC(=O)N3CCC3)nc2n1	hERG protect 5.3
Cc1ccc(C(C)C)c(OCCCNCc2cccnc2)c1	Kir21 block -5.68
COc1cc2c(cc1OC)CN(C(=O)c1ccc(Cl)c(S(=O)(=O)N3CCCC3)c1)CC2	KCNK3 inh -8.74 (no result: KCNQ1 inh, KCNQ1 pot, Kir21 block, KCNK9 block, hERG protect)
COc1cc(Cl)c(C)cc1NC(=O)CNC(C)c1ccccc1OC (stereo not drawn)	Kir21 block -4.2
O=C(NC1CCCCC1)C(c1ccccn1)N(C(=O)c1csnn1)c1ccccc1F (stereo not drawn)	none
CC(=O)N1CCc2cc(N=NC3=C(O)CCCC3=O)ccc21	none
COC(=O)C1=C(Nc2ccccc2NC(=O)c2ccccc2C(=O)O)CSC1	none
CCC(c1nnnn1C(C)(C)C)N(Cc1cccs1)Cc1cc2cc(C)c(C)cc2n2nnnc12 (stereo not drawn)	KCNK9 block -14.2 (no result: KCNK3 inh)
CCC(C)NC(=O)c1ccccc1NC(=O)/C(=C/c1ccc(OC)cc1)c1ccccc1 (stereo not drawn)	KCNQ1 inh 7
Brc1csc(C=Nc2ccc3c(c2)OCCOCCOCCOCCO3)c1	none
CCCCC(=O)Nc1nc(C)c(-c2csc(Nc3cc(Cl)ccc3OC)n2)s1	KCNQ1 inh 7, KCNK9 block -7.5
O=c1[nH]c(SCc2nc3ccccc3c(=O)n2-c2ccccc2C(F)(F)F)nc2ccccc12	KCNK9 block -6.62
O=C(Nc1ccc(Br)c2ccccc12)c1ccc2ccccc2c1O	KCNQ1 inh 7
COC(=O)c1ccc(C(=O)NC(=S)Nc2nc3c(s2)CCCC3)cc1	KCNQ1 pot 23
O=C(NCc1cccs1)C(=O)NCC(c1ccco1)N1CCN(c2ccccc2F)CC1 (stereo not drawn)	none
COc1ccc(-c2[nH]ncc2CNC(C)c2ccccc2Cl)cc1F (stereo not drawn)	Kir21 block -7.3
CCOC(=O)C1=C(C)N2C(=C(C#N)[C@@H]1c1ccc(C(=O)OC)cc1)SC[C@@]2(O)C(C)(C)C	KCNQ1 inh 6
CCOC(=O)c1[nH]c2ccccc2c1NC(=O)C1CCCCC1	hERG protect 4.8
Cc1cc(Cn2nc(C(=O)NCc3cccc(C(F)(F)F)c3)cc2-c2ccccc2)on1	KCNK3 inh -9.7 (no result: KCNQ1 inh, KCNQ1 pot, Kir21 block, KCNK9 block, hERG protect)
NS(=O)(=O)c1ccc(Nc2ncccc2[N+](=O)[O-])cc1	hERG protect 4.6
CNC(=O)C12CC3CC(CC(Cl)(C3)C1)C2	none
O=C(NC(=S)Nc1cccc(Cl)c1N1CCCCC1)c1cccs1	KCNQ1 pot 24, hERG protect 7.2
O=C(CN1CCOCC1)Nc1ccccc1Sc1ccc(Cl)cc1	Kir21 block -5.17
Cc1ccc(C)c(OCC(O)CN2CCC(Cc3ccccc3)CC2)c1 (stereo not drawn)	Kir21 block -6.41
Cc1ccc(-c2ccc(SCC(=O)c3ccccc3)nn2)cc1	none
Cc1ccc(N=Nc2ccc(O)c3ncccc23)cc1C	KCNQ1 pot 11
CC1C/C(=C/c2cccs2)C(=O)/C(=C/c2cccs2)C1 (stereo not drawn)	KCNK9 block -7.4
Cc1ccc(-n2ncc3c2CCCC3NC(=O)CCCN2CCCC2=O)cc1C (stereo not drawn)	none
CCCCOc1ccc(-c2nnn(C(C)C(=O)OCC)n2)cc1 (stereo not drawn)	KCNK9 block -7.2
NC(=O)c1ccccc1NC(=O)COC(=O)CSCc1cccc(Cl)c1	none (no result: KCNQ1 inh, KCNQ1 pot, Kir21 block, KCNK9 block, hERG protect)
Cc1c(NC(=O)Nc2ccc(Cl)c(Cl)c2)sc(=S)n1C	KCNQ1 inh 8
Cc1ccc(-c2cc(-c3ccc(F)cc3)n[nH]2)c(O)c1	KCNQ1 inh 6
O=C(Nn1c(O)c(C=C2N=c3ccccc3=N2)sc1=S)c1ccc(Cl)cc1	none
CC(CNC(=O)c1cc(COc2ccc3ncccc3c2)on1)c1ccccc1 (stereo not drawn)	none
O=C(/C(=N/N=C/c1ccc(O)c(O)c1)c1ccccc1)c1ccccc1	Kir21 block -4.8
Fc1ccc(C(CCNCc2cccs2)c2ccco2)cc1 (stereo not drawn)	Kir21 block -4.5
Brc1ccccc1-c1nc2c3ccccc3ncn2n1	KCNK3 inh -9.4 (no result: KCNQ1 inh, KCNQ1 pot, Kir21 block, KCNK9 block, hERG protect)
O=[N+]([O-])c1ncccc1OCc1ccc(Cl)c(Cl)c1	none
CCOC(=O)Cc1csc(SCC(=O)N2CCN(c3ccccc3)CC2)n1	none (no result: KCNQ1 inh, KCNQ1 pot, Kir21 block, KCNK9 block, hERG protect)
C=CCC1C=C(Cc2ccccc2)CC(CC=C)N1 (stereo not drawn)	none
Cc1ccc(S(=O)(=O)NCCc2ccccc2)cc1	none
O=C(NCc1cccnc1)c1ccc(COc2ccccc2Br)o1	none
C=CCn1c(O)c2ccc(C(=O)N=NC(=O)COc3ccc(OC)cc3)cc2c1O	none
CCC(=O)NC(=S)Nc1cccc(-c2nc3ncccc3o2)c1	none
Cc1ccc(C2SCCN2C(=O)c2ccc([N+](=O)[O-])cc2)cc1 (stereo not drawn)	Kir21 block -6.5
CC1CC1C(=O)N1CCN(S(=O)(=O)c2cccc(F)c2)CC1 (stereo not drawn)	none
C[C@H](CO)N1C[C@H](C)[C@@H](CN(C)S(=O)(=O)c2cccs2)Oc2c(NC(=O)CCC(F)(F)F)cccc2C1=O	none (no result: KCNQ1 inh, KCNQ1 pot, Kir21 block, KCNK9 block, hERG protect)
COc1ccc(NC(=O)C2CCCN(C(=O)c3ccc(Cl)cc3)C2)cc1S(=O)(=O)N(C)C (stereo not drawn)	none (no result: KCNQ1 inh, KCNQ1 pot, Kir21 block, KCNK9 block, hERG protect)
Cc1sc2ncnc(SCC(=O)N3CCCC(C(N)=O)C3)c2c1C (stereo not drawn)	none
COc1ccccc1NC(=O)N1CCCC1C(=O)NCCc1ccccc1 (stereo not drawn)	none
O=C(CSCC(=O)N1CCCCC1)Nc1nc(-c2ccccc2)c(-c2ccccc2)s1	KCNK3 inh -10.9 (no result: KCNQ1 inh, KCNQ1 pot, Kir21 block, KCNK9 block, hERG protect)
CC1=C(CC(=O)c2ccc(Cl)cc2)C(=O)c2ccccc2C1=O	KCNK9 block -6.7
Cc1ccc(S(=O)(=O)/N=C(\c2ccccc2)N(C)S(=O)(=O)c2ccc(C)cc2)cc1	none
CC1=NN(S(=O)(=O)c2ccc(Cl)cc2Cl)C(=O)c2ccccc2O1	Kir21 block -4.8
CC(=O)c1c(N2CCN(Cc3ccccc3)CC2)[nH]c(-c2ccccc2)nc1=S	KCNQ1 pot 23
CC(C)N(Cc1ccccc1)C(=O)CN1c2cccc3cccc(c23)S1(=O)=O	KCNK3 inh -10 (no result: KCNQ1 inh, KCNQ1 pot, Kir21 block, KCNK9 block, hERG protect)
CCc1ccc2c(CN3CCN(S(=O)(=O)c4ccccc4F)CC3)cc(=O)oc2c1	none (no result: KCNQ1 inh, KCNQ1 pot, Kir21 block, KCNK9 block, hERG protect)
CC(=O)c1cccc(NC(=O)c2cc(-c3ccncc3)nc3ccccc23)c1	none (no result: KCNQ1 inh, KCNQ1 pot, Kir21 block, KCNK9 block, hERG protect)
C/C(N)=C(/C#N)C(=O)CSc1nc2ccccc2c(=O)n1Cc1ccc(F)cc1	KCNQ1 pot 8
C/C(=N\NC(=O)c1ccc(OC2OCCOC2Oc2ccc(C(=O)N/N=C(\C)c3ccncc3)cc2)cc1)c1ccncc1 (stereo not drawn)	none
CC(=O)c1c(-c2ccccc2)c2cc([N+](=O)[O-])ccc2[nH]c1=O	KCNQ1 pot 8
